Laboratory results from ChEMBL document CHEMBL5325428 (Eur J Med Chem, 2023).
pEC50, pIC50: −log10 of the molar value.

Tests used:
[1] = system: SARS-CoV-2; experiment: Antiviral activity against SARS-CoV-2 Wuhan-HU-1 infected in HEK293T cells assessed as inhibition of viral replication incubated for 30 hrs by luciferase reporter gene assay; type: functional, organism-based; conditions: Severe acute respiratory syndrome coronavirus 2, Wuhan-HU-1, HEK-293T
In short: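 This is a non-infectious Wuhan-Hu-1 replicon system, not infectious virus. Replicon RNA was electroporated into 293T cells, which were then incubated for 30 h with compound at 2, 0.5, 0.1 and 0.02 µM or with 0.1% DMSO. Read-out was luciferase activity. Values are mean ± SD.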

[2] = Inhibition of MERS-CoV 3CLpro using FAM-SAVLQ as substrate preincubated with enzyme for 1 hr followed by susbtrate addition and measured after 1 hr by FRET assay; set-up: species or system Middle East respiratory syndrome-related coronavirus
[3] = Cytotoxicity against human HEK293T cells assessed as reduction in cell viability incubated for 72 hrs by CytoTox 96 nonradioactive assay; type: toxicity, cell-based, HEK-293T
[4] = Safety index, ratio of CC50 for cytotoxicity against human HEK293T cells to EC50 for antiviral activity against SARS-CoV-2 Wuhan-HU-1 infected in HEK293T cells; type: toxicity, cell-based; conditions: read-out: Ratio CC50/EC50
In short: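 In vitro safety index was calculated as the 293T CC50 divided by the SARS-CoV-2 replicon EC50.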

[5] = molecular target: Replicase polyprotein 1ab (Severe acute respiratory syndrome coronavirus 2, UniProt P0DTD1); experiment: Inhibition of N-terminal His6-tagged full length SARS-CoV-2 3CLpro using FAM-SAVLQ as substrate preincubated with enzyme for 1 hr followed by susbtrate addition and measured after 1 hr by FRET assay

Compound | pEC50 [1] | pIC50 [2] | CC50 at 72 h [3] [nM] | selectivity ratio [4] | pIC50 [5]
CC(C)C[C@H](NC(=O)OCc1ccccc1)C(=O)N[C@@H](C[C@@H]1CCNC1=O)C(O)S(=O)(=O)O (some centres undefined) | 7.57 | – | – | – | –
CC(C)C[C@H](NC(=O)OCc1ccccc1)C(=O)N[C@H](C=O)C[C@@H]1CCNC1=O | 7.51 | 6.55 | […] | – | –
[2H]C([2H])(OC(=O)N[C@@H](CC(C)C)C(=O)N[C@@H](C[C@@H]1CCNC1=O)C(O)S(=O)(=O)[O-])C(C)(C)Oc1ccc(Cl)cc1.[Na+] (some centres undefined) | 7.92 | 7.70 | > 50000 | 3330 | 6.77
CC(C)C[C@H](NC(=O)OCC(C)(C)Sc1cccc(Cl)c1)C(=O)N[C@@H](C[C@@H]1CCNC1=O)C(O)S(=O)(=O)O (some centres undefined) | 7.96 | 7.00 | > 50000 | 3330 | 6.77
CC(C)C[C@H](NC(=O)OCC(C)(C)Sc1ccccc1)C(=O)N[C@@H](C[C@@H]1CCNC1=O)C(O)(C(=O)NC1CC1)S(=O)(=O)O (some centres undefined) | 7.15 | 6.74 | > 50000 | – | 6.35
CC(C)C[C@H](NC(=O)OCC(C)(C)Sc1cccc(F)c1)C(=O)N[C@H](C=O)C[C@@H]1CCNC1=O | 8.05 | 7.00 | > 50000 | 3330 | 6.85
CC(C)C[C@H](NC(=O)OCC(C)(C)Sc1ccccc1)C(=O)N[C@@H](C[C@@H]1CCNC1=O)C(O)S(=O)(=O)O (some centres undefined) | 8.00 | – | > 50000 | 3330 | 7.05
CC(C)C[C@H](NC(=O)OCC(C)(C)Oc1cccc(Cl)c1)C(=O)N[C@@H](C[C@@H]1CCNC1=O)C(O)S(=O)(=O)O (some centres undefined) | 7.85 | 7.70 | > 50000 | 3330 | 6.68
CC(C)C[C@H](NC(=O)OCC(C)(C)Sc1cccc(F)c1)C(=O)N[C@@H](C[C@@H]1CCNC1=O)C(O)S(=O)(=O)O (some centres undefined) | 8.00 | – | > 50000 | 3330 | 6.89
[2H]C([2H])(OC(=O)N[C@@H](CC(C)C)C(=O)N[C@@H](C[C@@H]1CCNC1=O)C(O)S(=O)(=O)[O-])C(C)(C)Sc1ccccc1.[Na+] (some centres undefined) | 7.92 | 7.40 | > 50000 | 3330 | 6.51
CC(C)C[C@H](NC(=O)OCC(C)(O)c1cccc(Cl)c1)C(=O)N[C@@H](C[C@@H]1CCNC1=O)C(O)S(=O)(=O)O (mixture of isomers) | 7.60 | 7.00 | > 50000 | – | 6.49
CC(C)C[C@H](NC(=O)OCC(C)(O)c1cccc(Cl)c1)C(=O)N[C@H](C=O)C[C@@H]1CCNC1=O (mixture of isomers) | 7.60 | 6.92 | > 50000 | – | 6.54
